Measured values as given in paper PMC6069912 (ESMO Open, 2018).
*1 amine or outer side, *2 acyl side, *3 side chain or, on linkers, in order; H or OH if unused. Where a SMILES comes first, the peptide text is derived from it. Side-chain parts run from the residue outwards. [ ]: non-standard residue; d: D form. The star is where a group is joined. Ethylenediamine = C(CN[*:2])N[*:1]; Hyp = O=C(O)[C@@H]1C[C@@H](O)CN1; Phg = N[C@H](C(=O)O)c1ccccc1; CO = O=C([*:1])[*:2]; Bn = c1ccc(C*)cc1

Key:
Type in all cases: in vivo, human
[1] = tested on: BRAF-WT and NRAS-WT metastatic melanoma; assay: Antitumour activity: tumour response by RECIST 1.0; conditions: n=10, two patients, 95% CI 2.5 to 55.6; by CT or MRI and 18-FDG-PET
How it was run: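 Patients with measurable RECIST 1.0 disease and ≥1 lesion suitable for 18-FDG-PET SUV measurement received the test compound SC at 300, 600, 900 and 1200 µg tid by intrapatient escalation for ≤8 weeks, optionally followed by 80 mg long-acting IM every 28 days. Investigators assessed response by RECIST 1.0 on CT/MRI on days 57, 113 and 169 and at end of treatment, and by adapted EORTC criteria on 18-FDG-PET on days 29 and 57. Efficacy set: ≥1 dose; 95% CI.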

[2] = tested on: patients with BRAF-WT and NRAS-WT metastatic melanoma; assay: Phase I safety: adverse events
How it was run: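 Open-label intrapatient escalation of the test compound SC at 300, 600, 900 and 1200 µg tid over an 8-week dose-escalation phase. At each visit, monitoring covered laboratory tests, ECG, vital signs, physical examination and gall bladder ultrasound, with AEs recorded in the eCRF. AEs of any relationship were tabulated by preferred term and by the dose level at which they started. Safety set: ≥1 dose plus ≥1 post-baseline safety assessment.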

[3] = tested on: patient with BRAF-WT and NRAS-WT stage IVc cutaneous melanoma; assay: Individual patient response summary: ascites and weight; conditions: patient number 4, after readministration of pasireotide
[4] = Pharmacokinetics of pasireotide SC in patients, non-compartmental analysis
How it was run: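 Patients received the test compound SC at 300–1200 µg tid during the dose-escalation phase. […] was sampled on days 1 and 8 of each of the four dose-escalation cycles and monthly during follow-up. Non-compartmental analysis gave Cmax and Cmin on days 1 and 8 of each cycle, and AUC0–2h at steady state.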

[5] = tested on: IGF-1, IGF-2, IGFBP2, IGFBP3, S100B, MIA; assay: Serum secretion and melanoma response biomarkers over time; conditions: patients
How it was run: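 Serum S100B, MIA, IGF-1, IGF-2, IGFBP2 and IGFBP3 were followed over time in patients receiving the test compound SC tid (300–1200 µg escalation, optionally followed by 80 mg long-acting IM every 28 days). Results were summarised descriptively.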

Ki-67 = Ki-67 staining of tumour samples before and during pasireotide; conditions: assessed before and during treatment in four patients
[6] = dose-escalation phase, AEs started at 300 µg tid SC, safety set n=10
[7] = dose-escalation phase, AEs started at 600 µg tid SC, safety set n=10
[8] = dose-escalation phase, AEs started at 900 µg tid SC, safety set n=10
[9] = dose-escalation phase, AEs started at 1200 µg tid SC, safety set n=10
[10] = dose-escalation phase, all patients (all dose levels), safety set n=10
[11] = overall (dose-escalation phase+follow-up phase), all patients, safety set n=10

Which “Best overall DCR (stable disease or better)” value [1] does the source give for `NCCCC[C@@H]1NC(=O)[C@@H](Cc2c[nH]c3ccccc23)NC(=O)[C@H](c2ccccc2)NC(=O)[C@@H]2C[C@@H](OC(=O)NCCN)CN2C(=O)[C@H](Cc2ccccc2)NC(=O)[C@H](Cc2ccc(OCc3ccccc3)cc2)NC1=O` [pasireotide] (cyclo([Hyp]([CO-Ethylenediamine])[Phg][dW]KY(Bn)F)) here?
The value was 20%.

And the “Tolerability in patients with BRAF-WT and NRAS-WT melanoma” value ([2]; authors' overall conclusion)?
The value was “safe and well tolerated”.

What about the “Chills, AE regardless of study drug relationship” value (from here on “Chills, AE regardless”) [2, 6] of the same molecule?
The value was 0 n (%).

What about the “Diarrhoea, AE regardless of study drug relationship” value (“Diarrhoea, AE regardless” below) [2, 6] of the same molecule?
Its value is 4 (40) n (%).

And the “Fatigue, AE regardless of study drug relationship” value (from here on “Fatigue, AE regardless”) [2, 6]?
Its value is 2 (20) n (%).

What about the “Hyperglycaemia, AE regardless of study drug relationship” value (“Hyperglycaemia, AE regardless” for short) [2, 6] of the same molecule?
Its value is 2 (20) n (%).

And the “Hypophosphatemia, AE regardless of study drug relationship” value (“Hypophosphatemia, AE regardless” below) [2, 6]?
The value was 1 (10) n (%).

What about the “Nausea, AE regardless of study drug relationship” value (“Nausea, AE regardless” for short) [2, 6] of the same molecule?
The value was 3 (30) n (%).

What about the “Tumour pain, AE regardless of study drug relationship” value (“Tumour pain, AE regardless” below) [2, 6] of the same molecule?
Its value is 2 (20) n (%).

What about the “Chills, AE regardless” value [2, 7] of the same molecule?
The value was 1 (10) n (%).

What about the “Diarrhoea, AE regardless” value [2, 7] of the same molecule?
Its value is 1 (10) n (%).

What about the “Fatigue, AE regardless” value [2, 7] of the same molecule?
The value was 0 n (%).

What about the “Hyperglycaemia, AE regardless” value [2, 7] of the same molecule?
Its value is 0 n (%).

What about the “Hypophosphatemia, AE regardless” value [2, 7] of the same molecule?
The value was 1 (10) n (%).

And the “Nausea, AE regardless” value [2, 7]?
Its value is 2 (20) n (%).

And the “Tumour pain, AE regardless” value [2, 7]?
Its value is 0 n (%).

And the “Chills, AE regardless” value [2, 8]?
Its value is 1 (10) n (%).

And the “Diarrhoea, AE regardless” value [2, 8]?
The value was 0 n (%).

What about the “Fatigue, AE regardless” value [2, 8] of the same molecule?
The value was 0 n (%).

What about the “Hyperglycaemia, AE regardless” value [2, 8] of the same molecule?
Its value is 0 n (%).

And the “Hypophosphatemia, AE regardless” value [2, 8]?
Its value is 1 (10) n (%).

And the “Nausea, AE regardless” value [2, 8]?
Its value is 1 (10) n (%).

What about the “Tumour pain, AE regardless” value [2, 8] of the same molecule?
Its value is 0 n (%).

And the “Chills, AE regardless” value [2, 9]?
The value was 0 n (%).

And the “Diarrhoea, AE regardless” value [2, 9]?
Its value is 0 n (%).

And the “Fatigue, AE regardless” value [2, 9]?
Its value is 0 n (%).

What about the “Hyperglycaemia, AE regardless” value [2, 9] of the same molecule?
Its value is 0 n (%).

And the “Hypophosphatemia, AE regardless” value [2, 9]?
The value was 0 n (%).

What about the “Nausea, AE regardless” value [2, 9] of the same molecule?
Its value is 0 n (%).

And the “Tumour pain, AE regardless” value [2, 9]?
The value was 0 n (%).

And the “Chills, AE regardless” value [2, 10]?
Its value is 2 (20) n (%).

And the “Diarrhoea, AE regardless” value [2, 10]?
Its value is 5 (50) n (%).

And the “Fatigue, AE regardless” value [2, 10]?
Its value is 2 (20) n (%).

What about the “Hyperglycaemia, AE regardless” value [2, 10] of the same molecule?
The value was 2 (20) n (%).

What about the “Hypophosphatemia, AE regardless” value [2, 10] of the same molecule?
The value was 2 (20) n (%).

What about the “Nausea, AE regardless” value [2, 10] of the same molecule?
Its value is 5 (50) n (%).

And the “Tumour pain, AE regardless” value [2, 10]?
The value was 2 (20) n (%).

And the “Incidence of chills (most commonly reported AEs)” value ([2]; dose-escalation phase, n=10)?
The value was 20%.

And the “Incidence of diarrhoea (most commonly reported AEs)” value ([2]; dose-escalation phase, n=10)?
The value was 50%.

What about the “Incidence of fatigue (most commonly reported AEs)” value ([2]; dose-escalation phase, n=10) of the same molecule?
Its value is 20%.

And the “Incidence of hyperglycaemia (most commonly reported AEs)” value ([2]; dose-escalation phase, n=10)?
The value was 20%.

And the “Incidence of hypophosphatemia (most commonly reported AEs)” value ([2]; dose-escalation phase, n=10)?
The value was 20%.

What about the “Incidence of nausea (most commonly reported AEs)” value ([2]; dose-escalation phase, n=10) of the same molecule?
The value was 50%.

What about the “Incidence of tumour pain (most commonly reported AEs)” value ([2]; dose-escalation phase, n=10) of the same molecule?
The value was 20%.

And the “Study drug-related AE: diarrhoea” value ([2]; dose-escalation phase, n=10)?
The value was 50%.

What about the “Study drug-related AE: fatigue” value ([2]; dose-escalation phase, n=10) of the same molecule?
Its value is 20%.

What about the “Study drug-related AE: hyperglycaemia” value ([2]; dose-escalation phase, n=10) of the same molecule?
The value was 20%.

And the “Study drug-related AE: nausea” value ([2]; dose-escalation phase, n=10)?
Its value is 50%.

What about the “Chills, AE regardless” value [2, 11] of the same molecule?
Its value is 2 (20) n (%).

And the “Diarrhoea, AE regardless” value [2, 11]?
The value was 5 (50) n (%).

What about the “Fatigue, AE regardless” value [2, 11] of the same molecule?
Its value is 3 (30) n (%).

And the “Hyperglycaemia, AE regardless” value [2, 11]?
Its value is 3 (30) n (%).

And the “Hypophosphatemia, AE regardless” value [2, 11]?
The value was 3 (30) n (%).

What about the “Nausea, AE regardless” value [2, 11] of the same molecule?
The value was 5 (50) n (%).

What about the “Tumour pain, AE regardless” value [2, 11] of the same molecule?
Its value is 2 (20) n (%).

And the “Weight decreased, AE regardless of study drug relationship” value [2, 11]?
Its value is 2 (20) n (%).

And the “Incidence of chills (most commonly reported AEs)” value ([2]; overall safety, n=10)?
Its value is 20%.

And the “Incidence of decreased weight (most commonly reported AEs)” value ([2]; overall safety, n=10)?
Its value is 20%.

What about the “Incidence of diarrhoea (most commonly reported AEs)” value ([2]; overall safety, n=10) of the same molecule?
The value was 50%.

What about the “Incidence of fatigue (most commonly reported AEs)” value ([2]; overall safety, n=10) of the same molecule?
Its value is 30%.

What about the “Incidence of hyperglycaemia (most commonly reported AEs)” value ([2]; overall safety, n=10) of the same molecule?
The value was 30%.

And the “Incidence of hypophosphatemia (most commonly reported AEs)” value ([2]; overall safety, n=10)?
Its value is 30%.

What about the “Incidence of nausea (most commonly reported AEs)” value ([2]; overall safety, n=10) of the same molecule?
The value was 50%.

What about the “Incidence of tumour pain (most commonly reported AEs)” value ([2]; overall safety, n=10) of the same molecule?
The value was 20%.

What about the “Study drug-related AE: diarrhoea” value ([2]; overall safety, n=10) of the same molecule?
The value was 50%.

And the “Study drug-related AE: fatigue” value ([2]; overall safety, n=10)?
Its value is 20%.

And the “Study drug-related AE: hyperglycaemia” value ([2]; overall safety, n=10)?
The value was 30%.

What about the “Study drug-related AE: hypophosphatemia” value ([2]; overall safety, n=10) of the same molecule?
The value was 20%.

And the “Study drug-related AE: nausea” value ([2]; overall safety, n=10)?
Its value is 50%.

What about the “Study drug-related AE: weight decrease” value ([2]; overall safety, n=10) of the same molecule?
The value was 20%.

What about the “Study drug-related AEs, patients with any” value ([2]; overall safety, n=10) of the same molecule?
Its value is 80%.

What about the “Grade 3 or 4 drug-related AEs” value ([2]; overall safety, diarrhoea and nausea in one patient, hypophosphatemia in one patient, n=10) of the same molecule?
The value was 20%.

And the Improvement in ascites [3]?
Its Improvement in ascites is “from grade 2 to grade 1”.

And the Reduction in weight ([3]; ascites)?
The Reduction in weight was “from 85 kg to 63 kg”.

And the “Accumulation ratio of AUC0–2h” value ([4]; 300 µg three times a day SC, patients)?
The value was 147%.

What about the “AUC0–2h, Cmax and Cmin versus dose” value ([4]; mean plasma concentration versus time profiles on day 8, 300-1200 µg tid SC) of the same molecule?
Its value is “increased with the increasing dose”.

And the “Serum level of IGF-1 during treatment” value ([5]; over time)?
The value was “decrease”.

What about the “Serum level of IGF-2 during treatment” value ([5]; over time) of the same molecule?
The value was “decrease”.

And the “Serum level of MIA during treatment” value ([5]; over time)?
The value was “decrease”.

What about the “Serum level of S100B during treatment” value ([5]; over time) of the same molecule?
Its value is “decrease”.

What about the “IGFBP2 serum levels with time” value ([5]; serum) of the same molecule?
The value was “increase”.

What about the “IGFBP3 levels with time” value ([5]; serum) of the same molecule?
The value was “decrease”.

What about the “Tumour samples with decreases in Ki-67 staining following treatment” value (Ki-67) of the same molecule?
The value was “Three of the four”.
